Screens (PubChem)
Hits are enriched below; roughly 4% of the tested compounds scored in any of these assays.
iPSC survival up: enhancers of single-cell hiPSC survival, primary screen, ATPlite luminescence | hit rate 0.044% among 360,000 | AID 602274, 2012 | survival enhancement, % at 20 µM | 100% = ROCK inhibitor wells, 0% = DMSO; in the data active = survival enhancement above about 18%;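 note: cells exposed to compounds for 16 hours before the ATP read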
NR3A LBD binder: binders of NR3A ligand-binding domain, primary screen, biophysical, differential scanning fluorimetry, uHTS; Glutamate receptor ionotropic, NMDA 3A (GRIN3A) ligand-binding domain; NR3A LBD differential scanning fluorimetry, Tm shift; 0% = protein alone, 100% = glycine-bound protein; Tm shift relative to glycine control, % at 25 µM; hit rate 2.5% among 340,000; AID 1259313, 2017;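 active = melting temperature shift of at least 10% of the positive control shift, at one fixed dose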
Arrestin-AP2 inh: inhibitors of beta-arrestin/AP2 binding, primary screen, biochemical, GPCR trafficking, flow cytometry; beta-arrestin 1 C-terminal peptide binding to AP2 beta2-adaptin appendage (human); FITC-arrestin peptide / GST-AP2 beads; AP2 beta2 appendage carries R879A mutation; inhibition, % at 10 µM; hit rate 0.31% among 340,000; AID 504490, 2011;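 active = inhibition above a set limit, near 3 SD of compounds lacking own fluorescence, cut at about 54% in these data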;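 note: plate controls were DMSO wells for no effect and 5 µM unlabelled arrestin peptide for full effect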
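system = GST-tagged AP2 beta2-adaptin appendage (R879A) on 4 µm glutathione beads | reagent = FITC-labelled arrestin peptide probe, 50 nM final | schedule = compound with beads 12 min RT, then probe 1 h RT | signal = HyperCyt-sampled flow cytometry, FL1 channel, ex 488/em 535 nm | read-out = percent response from loss of bead-bound FITC fluorescence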
SENP1 FRET inh: human SENP1 catalytic domain inhibitors, primary screen, biochemical, FRET, uHTS; recombinant SENP1 catalytic domain, CyPet-SUMO1-YPet FRET cleavage; inhibition, % at 10 µM; hit rate 0.21% among 360,000; AID 624204, 2012; Sentrin-specific protease 1 (Homo sapiens), Q9P0U3;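 active = inhibition at least 30% at 10 µM, raw YFP signal under a set limit, fluorescence ratio 0.5 to 1.5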;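 note: 0% = enzyme with DMSO and 100% = no enzyme wells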
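Material: hSENP1 catalytic domain, recombinant; medium: Tris pH 8 with BME, BSA, NP40 and catalase; compound: single concentration of 10 µM compound, 0.5% DMSO final; technique: FRET read of cyan and yellow fluorescence; timing: 50 min enzyme reaction, room temperature, light-protected; reagent: SFCypet-SUMO1-SFYpet substrate at 25 nM; control set: no-enzyme low, enzyme-DMSO high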
Cardio protect: cardioprotection against H2O2-induced cell death, primary screen, uHTS, H9c2 cells, ATPLite luminescence | protection from H2O2 cell death, % at 20 µM | hit rate 0.63% among 360,000 | H9c2 cardiomyocytes, H2O2 injury protection, 2 h;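 active = compounds giving at least 50% protection of heart cells from peroxide-induced death in the single-dose screen, raw or plate-pattern-corrected value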;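 note: 0% = DMSO wells with peroxide and 100% = DMSO wells without peroxide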
FAS-TE inh: FAS thioesterase domain inhibitors, primary screen, biochemical, fluorescence intensity, uHTS | recombinant FAS-TE, OMFH fluorogenic substrate, fluorescence endpoint | inhibition, % at 15 µM | hit rate 0.67% among 360,000 | AID 602261, 2012;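 active = compounds whose normalised, plate-corrected inhibition of enzyme fluorescence in the single-dose primary screen is 50% or more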;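 note: 0% = DMSO with enzyme and 100% = substrate without enzyme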
FAS-TE inh conf: FAS thioesterase domain inhibitors, confirmation, biochemical, fluorescence intensity, single concentration; inhibition, % at 15 µM; shares compounds with FAS-TE inh; recombinant FAS-TE, OMFH fluorogenic substrate; hit rate 45% among 2,300; AID 624325, 2012;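 active = compounds inhibiting the enzyme by at least 50% at 15 µM in any one of the replicates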;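 note: 0% = enzyme with DMSO only and 100% = wells lacking enzyme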
* marks the source's active call; other numbers are inactive results.

For COc1ccc(C2=C(C=Nc3c(C)n(C)n(-c4ccccc4)c3=O)C(c3ccccc3C)c3ccccc3O2)cc1OC (stereo not drawn) the results were iPSC survival up -3.5, NR3A LBD binder -3.9, Arrestin-AP2 inh 10.9, SENP1 FRET inh 0.6, Cardio protect -16.2, FAS-TE inh 83.9* and FAS-TE inh conf 27.8.
`O=C(CC1CCCC1)Nc1cccc(Br)c1` gave iPSC survival up -0.4, NR3A LBD binder -8.7, Arrestin-AP2 inh 14.2, SENP1 FRET inh -2.0, Cardio protect -0.9 and FAS-TE inh 6.6.
Screening COc1cc(OC)cc(C(=O)NNc2nc3cc4c(cc3s2)OCO4)c1 returned iPSC survival up -0.2, NR3A LBD binder -1.4, Arrestin-AP2 inh 1.4, SENP1 FRET inh -4.4, Cardio protect 6.7 and FAS-TE inh 0.8.
Screening COc1ccccc1C(=O)Oc1ccccc1C(=O)Nc1ccccc1 returned iPSC survival up -0.5, NR3A LBD binder -2.1, Arrestin-AP2 inh -11.2, SENP1 FRET inh 0.6, Cardio protect 0.4 and FAS-TE inh -4.2.
CN(C)S(=O)(=O)c1cccc(NC(=S)N/N=C/c2cccc(O)c2)c1 was read as iPSC survival up 2.2, NR3A LBD binder -1.2, Arrestin-AP2 inh 7.2, SENP1 FRET inh 0.5, Cardio protect 11.3 and FAS-TE inh -1.2.
Screening Cc1c(NC(=O)C(C)OC(=O)c2cc(-c3cccc4ccccc34)nc3ccccc23)c(=O)n(-c2ccccc2)n1C (stereo not drawn) returned iPSC survival up -0.7, NR3A LBD binder -1.0, Arrestin-AP2 inh 14.0, SENP1 FRET inh 1.5, Cardio protect 26.6, FAS-TE inh 72.9* and FAS-TE inh conf 15.7.
`COc1ccc(N2C(=O)N3[C@H](c4ccc(Cl)cc4)[C@@H]4C(=O)N(C5CCCCC5)C(=O)[C@@H]4[C@]3(Cc3ccc(Cl)cc3)C2=O)cc1` gave iPSC survival up -1.3, NR3A LBD binder -4.8, Arrestin-AP2 inh 3.6, SENP1 FRET inh 2.0, Cardio protect 1.7, FAS-TE inh 87.9* and FAS-TE inh conf 28.8.
`COc1ccc2c(c1)OC[C@H]1[C@H]2N2C(=O)c3cc(OC)ccc3NC(=O)[C@@]2(C)[C@H]1c1ccccc1` gave iPSC survival up 1.9, NR3A LBD binder -0.8, Arrestin-AP2 inh -4.1, SENP1 FRET inh -0.1, Cardio protect 2.0, FAS-TE inh 95.0* and FAS-TE inh conf 54.4*.
`CCN(CC)S(=O)(=O)c1ccc2[nH]c(=O)cc(C(=O)Nc3ccc(C)cc3)c2c1` gave iPSC survival up -0.6, NR3A LBD binder -0.2, Arrestin-AP2 inh 0.9, SENP1 FRET inh -2.4, Cardio protect -1.5 and FAS-TE inh 8.5.
Screening C1C2CC3C1C3C2=NN=C1C2CC3C(C2)C13 returned iPSC survival up 1.6, SENP1 FRET inh 2.0, Cardio protect -2.4 and FAS-TE inh -1.1.
Cc1cccc([C@@H]2[C@@H]3C(=O)N(Cc4ccccc4)C(=O)[C@@H]3[C@]3(Cc4ccc(Cl)cc4)C(=O)N(c4cccc(Br)c4)C(=O)N23)c1 was read as iPSC survival up 0.0, NR3A LBD binder 3.5, Arrestin-AP2 inh 12.8, SENP1 FRET inh 3.1, Cardio protect -0.8, FAS-TE inh 91.4* and FAS-TE inh conf 23.4.
`CC1(C)CCC(=O)c2ccccc21` gave iPSC survival up 5.1, NR3A LBD binder 0.4, Arrestin-AP2 inh 15.7, SENP1 FRET inh -3.3, Cardio protect -3.3 and FAS-TE inh -2.0.
`CCCCN(CCCNC(=O)c1c(C)cc(=O)oc1C)c1ccccc1` gave iPSC survival up 2.2, NR3A LBD binder 0.4, Arrestin-AP2 inh -1.8, SENP1 FRET inh -0.5, Cardio protect -5.5, FAS-TE inh 51.1* and FAS-TE inh conf 6.7.
Screening Cc1cccc(NC(=O)CSc2nc3c(oc4ccccc43)c(=O)n2-c2ccccc2)c1 returned iPSC survival up -1.6, NR3A LBD binder 1.7, Arrestin-AP2 inh 0.3, SENP1 FRET inh -0.4, Cardio protect -1.0, FAS-TE inh 57.2* and FAS-TE inh conf 34.7*.
Screening CCCNC(=O)C1(C)CCCN(CCC(=O)c2ccccc2)C1 (stereo not drawn) returned iPSC survival up -0.7, SENP1 FRET inh 0.0, Cardio protect -25.9 and FAS-TE inh -5.1.
Screening Cc1cc2c(c(=O)n1Cc1cccnc1)C(Cc1ccccc1)C(C#N)=C(N)O2 (stereo not drawn) returned iPSC survival up -1.2, NR3A LBD binder 1.5, Arrestin-AP2 inh -5.0, SENP1 FRET inh -161.5, Cardio protect -5.4, FAS-TE inh 53.2* and FAS-TE inh conf 32.3.
CC(c1ccc2ccccc2c1)c1ccccc1C(=O)O (stereo not drawn) was read as iPSC survival up -0.8, SENP1 FRET inh 1.4, Cardio protect 0.5 and FAS-TE inh -5.7.
Screening Cn1c2ccccc2c2nnc(SCc3ccc4nonc4c3)nc21 returned iPSC survival up -1.4, NR3A LBD binder -3.1, Arrestin-AP2 inh 7.2, SENP1 FRET inh 2.6, Cardio protect 6.4, FAS-TE inh 58.3* and FAS-TE inh conf 23.1.
`O=C(Nc1ccc(F)cc1)Nc1ccccc1F` gave iPSC survival up -1.5, NR3A LBD binder 3.2, Arrestin-AP2 inh 15.7, SENP1 FRET inh 1.3, Cardio protect -13.8 and FAS-TE inh -1.0.
